Compound activity: PubChem, Broad Institute
FGF22 binding: binders of recombinant human FGF22 by thermal shift; Q9HCT0; activity (Tm shift, normalised), % at 9.99 µM; AID 651658; hit rate 1.5% among 340,000; SYPRO orange fluorescence; percent of sucrose octasulfate shift, DMSO zero;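 active means mean Tm shift, scaled 0 neutral to 100 positive control, at about 1.3% or above, every replicate too, limit read from the data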
ERAP1 inh: blocks human ERAP1 aminopeptidase activity | AID 652197 | recombinant ERAP1, Leu-AMC fluorescence, 60 min | inhibition, % at 10.7 µM | hit rate 0.15% among 340,000;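 active means mean replicate inhibition of at least 30%, or all replicates individually reaching that 30% level; inactive means mean below 30% and not every replicate reaching it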
Target sequence (Q9NZ08 whole entry, looked up): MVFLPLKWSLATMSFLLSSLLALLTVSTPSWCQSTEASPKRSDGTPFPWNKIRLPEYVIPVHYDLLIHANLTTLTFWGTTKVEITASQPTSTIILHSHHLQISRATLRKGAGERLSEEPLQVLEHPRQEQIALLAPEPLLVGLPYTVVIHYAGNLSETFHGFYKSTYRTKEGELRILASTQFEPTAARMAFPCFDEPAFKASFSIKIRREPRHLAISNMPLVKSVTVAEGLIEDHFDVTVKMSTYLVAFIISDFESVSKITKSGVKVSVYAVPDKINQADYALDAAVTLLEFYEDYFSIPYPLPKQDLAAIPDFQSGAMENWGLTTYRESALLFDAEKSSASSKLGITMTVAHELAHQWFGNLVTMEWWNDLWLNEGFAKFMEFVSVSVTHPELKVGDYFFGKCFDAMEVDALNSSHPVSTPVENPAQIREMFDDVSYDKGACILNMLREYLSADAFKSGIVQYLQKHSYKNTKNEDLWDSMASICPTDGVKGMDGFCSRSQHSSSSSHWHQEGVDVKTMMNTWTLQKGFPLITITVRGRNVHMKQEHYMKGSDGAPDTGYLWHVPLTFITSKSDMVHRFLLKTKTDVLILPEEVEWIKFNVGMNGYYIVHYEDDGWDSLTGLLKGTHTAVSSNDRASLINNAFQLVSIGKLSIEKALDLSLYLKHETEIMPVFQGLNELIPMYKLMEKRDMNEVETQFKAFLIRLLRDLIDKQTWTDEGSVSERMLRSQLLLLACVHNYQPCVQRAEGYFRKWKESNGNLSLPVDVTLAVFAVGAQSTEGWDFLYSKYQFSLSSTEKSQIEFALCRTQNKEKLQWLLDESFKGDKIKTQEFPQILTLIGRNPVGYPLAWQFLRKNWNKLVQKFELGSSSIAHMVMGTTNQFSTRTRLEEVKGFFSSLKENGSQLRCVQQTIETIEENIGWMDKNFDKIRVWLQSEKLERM
SIRT5 inh: inhibitors of human sirtuin-5 desuccinylase; hit rate 1.1% among 330,000; Q9NXA8; Purified SirT5, succinyl-peptide AMC, trypsin-coupled fluorescence; AID 652115; inhibition, % at 15 µM; in the data active means inhibition above about 15%
FN deposition inh: fibronectin deposition inhibition; AH1F fibroblasts, Alexa488-fibronectin deposition fluorescence, overnight; inhibition, % at 12.6 µM; hit rate 0.086% among 350,000; AID 743247;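 active means mean inhibition across replicates of 30% or more, regardless of how many single replicates reach that level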
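Assay system: AH1F fibroblasts assembling fluorescent fibronectin matrix; Amount: 10000 AH1F cells per well; Buffer or medium: DMEM, 2% serum; Probe or stimulus: Alexa488-fibronectin, 24 nM final in well; Doses: single compound dose, delivered by pin transfer; Incubation: 1 h adhesion, overnight exposure; Measured by: fluorescence 485/525 nm; Read-out: fibronectin deposition inhibition.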
PGC1a acetyl inh: modulators of PGC1a acetylation; U2OS PGC1a acetylation, AlphaScreen anti-acetyl-lysine; with virally co-expressed GCN5 acetyltransferase; inhibition, % at 15.6 µM; hit rate 0.17% among 350,000; AID 651687;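 active means every replicate shows inhibition of at least 40%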
Hits are given with their value; . = inactive; / = no result shown; ! = a repeat was not active. The list is not random: actives were taken first. Their share in the collection is about 2.2%.

SMILES	FGF22 binding	ERAP1 inh	SIRT5 inh	FN deposition inh	PGC1a acetyl inh
COc1cccc(N(CC(=O)Nc2cccnc2)S(C)(=O)=O)c1	.	.	.	.	.
[O-]/C(=C(\C(=S)NCc1ccccc1)[n+]1ccccc1)c1ccc(Cl)s1	43	.	.	.	/
CC(C)c1cn(CC[C@H]2CC[C@H](NS(=O)(=O)Cc3ccccc3)[C@H](CO)O2)nn1	.	.	.	.	.
Cc1cccc(-n2nc(CC#N)c(C#N)c2N)c1	44	.	.	.	.
Cc1cccc(NS(=O)(=O)c2ccc3c(c2)NC(=O)CC(=O)N3)c1	.	.	.	.	/
CCc1nn(CC(=O)NCCCN2CCOCC2)c(=O)c2cc3sccc3n12	.	.	.	.	.
COc1ccc2cc(C(=O)C3CCCN(C(=O)c4csnn4)C3)ccc2c1 (stereo not given)	.	.	.	/	.
CC(C)NC(=O)N[C@H]1C=C[C@@H](CC(=O)NCc2ccc(Oc3ccccc3)cc2)O[C@@H]1CO	.	.	.	.	.
Cc1ccc(-c2ccc([C@H]3[C@@H](CO)N4C(=O)CN(C(=O)Nc5cccc(F)c5)C[C@H]34)cc2)cc1	/	.	.	/	.
Nc1nc(SCC(=O)NCCO)nc2sc3c(c12)CCCC3	43.1	.	.	.	.
CCCC#Cc1ccc2c(c1)O[C@@H](CN(C)C(=O)C1CCCCC1)[C@@H](C)CN([C@@H](C)CO)S2(=O)=O	/	/	/	/	.
CCN(CC)CCNC(=O)CCN1N=C(c2ccccc2)CCC1=O	.	.	25.9	.	.
C[C@@H]1CN([C@@H](C)CO)C(=O)c2cc(NC(=O)CCCCCC(=O)Nc3ccccc3N)ccc2O[C@H]1CN(C)S(=O)(=O)c1ccc(F)cc1	.	.	.	.	.
CC1CCCN(C(=O)Nc2ccc(Br)cc2Cl)C1 (stereo not given)	.	.	.	.	/
C[C@@H]1CN([C@@H](C)CO)C(=O)Cc2cc(NS(=O)(=O)c3cn(C)cn3)ccc2O[C@H]1CN(C)S(=O)(=O)c1ccccc1	.	.	.	/	.
COc1cc(/C=C/C(=O)OCC(=O)NCCCc2ccccc2)cc(OC)c1OC	.	.	.	.	.
CCCc1cn(CC[C@@H]2CC[C@H](NC(=O)C3CC3)[C@@H](CO)O2)nn1	.	.	.	.	.
COc1ccccc1S(=O)(=O)N[C@H]1CC[C@@H](CC(=O)N2CCCCC2)O[C@H]1CO	.	.	.	/	.
COc1ccccc1C(O)(C(=O)NNc1ccccc1C)c1ccccc1OC	43	.	.	.	.
N#Cc1cnn(-c2cccc(Cl)c2)c1N	43	.	.	.	.
CN(C)S(=O)(=O)c1cc(NC(=O)CN2CCc3ccccc32)ccc1Cl	.	.	.	.	75
CCc1ccccc1NC(=O)Cn1nnc(-c2cccs2)n1	/	/	/	/	.
COc1ccc(-c2ccnc3ncnn23)cc1	42.9	.	.	/	/
CC1=C(C(=O)N2CCOCC2)CC(CC(=O)NCC2CCCCC2)C(=O)N1CCC1=CCCCC1 (stereo not given)	.	.	23	/	.
COc1cc(C(=O)NCCN2CCN(C(=O)c3cc(OC)c(OC)c(OC)c3)CC2)cc(OC)c1OC	.	.	29	.	.
SMILES	FGF22 binding	ERAP1 inh	SIRT5 inh	FN deposition inh	PGC1a acetyl inh
C[C@H](CO)N1C[C@H](C)[C@H](CN(C)C(=O)C2CCOCC2)Oc2ncc(C#CCc3ccccc3)cc2C1=O	.	.	.	/	.
Cc1ccccc1-c1ccc([C@@H]2[C@@H](CO)N3CCCCN(C(=O)Nc4ccc(F)cc4)C[C@@H]23)cc1	.	.	15	/	.
CCC(=O)N(C)C[C@H]1Oc2ncc(-c3ccc(C)cc3)cc2C(=O)N([C@@H](C)CO)C[C@H]1C	.	.	.	.	.
COc1ccc(NC(=O)C(=O)Nc2cccc3cccnc23)cc1OC	.	.	.	.	/
O=C(O)COc1ccccc1/C=C1\SC(=S)N(NC(=O)c2ccccc2O)C1=O	/	.	21.1	.	.
CCCN(C[C@H]1[C@H](c2ccccc2)[C@@H](CO)N1C(C)=O)C(=O)NC(C)C	.	.	33.4!	.	.
COc1ccc(Cl)cc1NC(=O)CN(C)CC(=O)Nc1cc(OC)c(OC)c(OC)c1	.	.	15	.	.
O=C(CSc1ccc(-c2ccccc2)nn1)N1CCCCC1	.	.	.	.	.
Cc1cccc(-n2ncc3c(NC(C)C)ncnc32)c1	.	/	/	31	.
C[C@H]1CN([C@@H](C)CO)C(=O)c2cc(NS(C)(=O)=O)ccc2O[C@H]1CN(C)Cc1ccc(C(=O)O)cc1	.	.	.	/	.
OCc1c(Cl)nc2ccccn12	43.1	.	.	.	/
Cc1cc(C)n(C(=O)c2cccc([N+](=O)[O-])c2C)n1	.	.	33.7	.	.
C[C@H]1CN([C@@H](C)CO)C(=O)Cc2cc(NC(=O)Nc3ccc(C(F)(F)F)cc3)ccc2O[C@H]1CN(C)Cc1ccc(C(=O)Nc2ccccc2N)cc1	.	.	20	/	.
C[C@@H]1CN([C@H](C)CO)S(=O)(=O)c2ccc(C3=CCCC3)cc2O[C@@H]1CN(C)S(=O)(=O)c1ccc(F)cc1	.	.	.	/	.
Cc1cc(NC(=O)CSc2nnc3ccc(-c4ccccc4)nn23)no1	.	.	26	.	.
CC(C)N1CCN(Cc2ccc3c(c2)Cc2ccccc2-3)CC1CCO (stereo not given)	43	.	.	.	/
Nc1[nH]c(C(=O)c2ccc(Br)cc2)c(-c2ccccc2Br)c1C(=O)NCCc1c[nH]c2ccccc12	44	.	/	.	/
CC(C)NC(=O)N(C)C[C@H]1Oc2cc(C#CCN(C)C)ccc2S(=O)(=O)N([C@H](C)CO)C[C@H]1C	.	.	.	.	.
CC(C)(C)C(=O)N1N=C(c2ccc(NS(C)(=O)=O)cc2)CC1c1cccs1 (stereo not given)	43.2	.	.	.	/
CCCC(=O)Nc1ccc2c(c1)OC[C@H](C)N(Cc1ccccc1)C[C@@H](C)[C@@H](OC)CN(C)C2=O	.	.	37	.	.
CC(C)[C@H](NC(N)=O)C(=O)NNC(=O)COc1cccc(C(F)(F)F)c1	.	54	.	.	.
COc1ccc(NC(=O)C2(C)Cc3c(-c4ccc5c(c4)OCO5)ccnc3O2)cn1 (stereo not given)	44	.	/	.	.
C[n+]1ccccc1/C=N/O	.	92!	.	.	.
NCCCC[C@H](NC(=O)C1CCNCC1)c1nnc([C@@H](N)Cc2ccc(O)cc2)o1	.	/	/	.	.
Cc1ccccc1-c1ccc(C2[C@@H]3CN(C(=O)Nc4cccc(F)c4)C[C@H]2N3)cc1 (stereo not given in full)	/	.	.	.	.
C[C@H]1CCCCO[C@H](CN(C)C(=O)Nc2ccc(F)cc2)[C@@H](C)CN([C@@H](C)CO)C(=O)c2cc(NC(=O)Nc3cccc4ccccc34)ccc2O1	.	.	.	.	.
